The values that follow come from ChEMBL document CHEMBL4038309, “Design and Synthesis of Chlorinated and Fluorinated 7-Azaindenoisoquinolines as Potent Cytotoxic Anticancer Agents That Inhibit Topoisomerase I” (J Med Chem, 2017).

The subject of experiment [1] is HCT-116. Kind of experiment: Antiproliferative activity against human HCT116 cells assessed as growth inhibition. It counts as functional. The method in brief:
(§1)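 NCI-60 screen: single-dose pre-screen at 10 μM, then five concentrations from 0.01 to 100 μM. Values beyond the tested range are recorded as 0.01 or 100 μM.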

For experiment [2], the system named is DU-145. The experiment is described as follows: Antiproliferative activity against human DU145 cells assessed as growth inhibition. It is filed as functional. The essentials: as §1
Experiment [3] deals with MCF7. Kind of experiment: Antiproliferative activity against human MCF7 cells assessed as growth inhibition. It is filed as functional. The method in brief: as §1
The subject of experiment [4] is UACC-62. The experiment is described as follows: Antiproliferative activity against human UACC62 cells assessed as growth inhibition. It counts as functional. The essentials:
as §1

The target of experiment [5] is T1, DNA topoisomerase 1 (Homo sapiens) (UniProt P11387).
T1 sequence (whole entry): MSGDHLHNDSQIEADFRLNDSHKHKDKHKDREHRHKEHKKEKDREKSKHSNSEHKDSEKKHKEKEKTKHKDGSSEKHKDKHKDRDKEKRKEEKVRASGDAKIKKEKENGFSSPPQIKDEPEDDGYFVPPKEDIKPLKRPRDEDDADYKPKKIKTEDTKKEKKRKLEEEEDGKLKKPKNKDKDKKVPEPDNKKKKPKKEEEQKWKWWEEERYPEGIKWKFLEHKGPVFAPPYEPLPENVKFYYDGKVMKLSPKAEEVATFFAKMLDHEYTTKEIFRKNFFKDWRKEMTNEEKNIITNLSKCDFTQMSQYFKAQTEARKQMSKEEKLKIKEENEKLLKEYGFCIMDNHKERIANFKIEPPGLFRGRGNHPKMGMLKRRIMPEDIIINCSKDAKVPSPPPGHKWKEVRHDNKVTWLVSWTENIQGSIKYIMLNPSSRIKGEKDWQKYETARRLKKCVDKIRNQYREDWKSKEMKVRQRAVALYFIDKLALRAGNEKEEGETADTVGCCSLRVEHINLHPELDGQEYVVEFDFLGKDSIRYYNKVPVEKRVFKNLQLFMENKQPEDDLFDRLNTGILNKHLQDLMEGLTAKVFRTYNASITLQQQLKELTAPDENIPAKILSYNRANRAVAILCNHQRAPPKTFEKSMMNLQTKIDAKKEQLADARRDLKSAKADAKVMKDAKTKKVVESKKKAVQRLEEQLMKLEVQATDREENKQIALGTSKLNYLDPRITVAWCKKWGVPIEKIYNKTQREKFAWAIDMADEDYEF
Kind of experiment: Inhibition of recombinant Top1 (unknown origin) assessed as Top 1 mediated DNA cleavage using 3'-[32P]-labeled 117 bp DNA as substrate at 0.1 to 100 uM after 20 mins by PAGE analysis. The essentials:
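About 2 nM 3'-[32P]-labeled DNA with recombinant Top1 in 10 mM Tris-HCl pH 7.5, 50 mM KCl, 5 mM MgCl2, 0.1 mM EDTA, 15 μg/mL BSA, 25 °C, 20 min. Compound at 0.1, 1, 10 and 100 μM. Stopped with 0.5% SDS and formamide dye, then run on 20% denaturing PAGE with phosphorimaging.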

The subject of experiment [6] is HOP-62. The experiment is described as follows: Antiproliferative activity against human HOP62 cells assessed as growth inhibition. It is filed as functional. The essentials: as §1
The subject of experiment [7] is OVCAR-3. Kind of experiment: Antiproliferative activity against human OVCAR3 cells assessed as growth inhibition. It counts as functional. The essentials: as §1
Experiment [8] concerns SF-539. Kind of experiment: Antiproliferative activity against human SF539 cells assessed as growth inhibition. It counts as functional. The method in brief: as §1
Experiment [9] has as its system SN12C. Kind of experiment: Antiproliferative activity against human SN12C cells assessed as growth inhibition. It counts as functional. The essentials:
as §1

Calls of active or inactive are those of the source. The rule behind the calls is not given here.

For orientation: GI50 means the concentration at which growth is held to half of that of the control. On to `COc1cnc2c(c1)C(=O)c1c-2n(CCCNC2=NCCS2)c(=O)c2cc(Cl)ccc12`, for which the GI50 was found to be 350 nM in experiment [1]; 92 nM in experiment [2]; 36 nM in [3]; 95 nM in experiment [4]; 42 nM in experiment [6]; 1300 nM in [7]. Besides, the GI50 in experiment [8] was 470 nM. For the same molecule, the “Top1-mediated DNA cleavage activity (active/not active)” value in experiment [5] is “Active”.
On to `COc1cnc2c(c1)C(=O)c1c-2n(CCCN2CCOCC2)c(=O)c2cc(Cl)ccc12`, for which the GI50 worked out at 160 nM in experiment [1]; 410 nM in [2]; 90 nM in experiment [3]; 180 nM in [4]; 270 nM in experiment [6]; 780 nM in experiment [7]. Further, in experiment [8], the 50% growth inhibitory concentration (GI50) was determined as 230 nM. Moreover, the “Top1-mediated DNA cleavage activity (active/not active)” value in [5] is “Active”.
As to `COc1cnc2c(c1)C(=O)c1c-2n(CCCN2CCCC2)c(=O)c2cc(F)ccc12`, the GI50 in [1] came to 153 nM; in [2], 211 nM; in experiment [9], 241 nM; in experiment [3], 48 nM; in [4], 471 nM; in experiment [6], 212 nM. Further, the GI50 came out at 307 nM in experiment [7] and 360 nM in experiment [8]. In addition, the “Top1-mediated DNA cleavage activity (active/not active)” value in experiment [5] was “Active”.
For `COc1cnc2c(c1)C(=O)c1c-2n(CCCN2CCNCC2)c(=O)c2cc(F)ccc12`, the GI50 in experiment [1] worked out at 91 nM; in [2], 62 nM; in experiment [9], 80 nM; in [3] it was 34 nM; in experiment [4], 1260 nM; in experiment [6] it was 66 nM. The GI50 in experiment [7] worked out at 335 nM; in [8] it was 532 nM. Further, in [5], the “Top1-mediated DNA cleavage activity (active/not active)” value is “inactive”.
For the molecule `CNCCCn1c2c(c3ccc(F)cc3c1=O)C(=O)c1cc(OC)cnc1-2`, the GI50 in experiment [1] was 143 nM; in [2], 202 nM; in experiment [9], 211 nM; in experiment [3], 34 nM; in experiment [4], 608 nM; in experiment [6], 142 nM. In addition, the GI50 in experiment [7] came to 263 nM; in experiment [8], 368 nM. In [5], the “Top1-mediated DNA cleavage activity (active/not active)” value was “inactive”.
As to `COc1cnc2c(c1)C(=O)c1c-2n(CCCN2CCOCC2)c(=O)c2cc([N+](=O)[O-])ccc12`, in [5], the “Top1-mediated DNA cleavage activity (active/not active)” value was “Active”.
`COc1cnc2c(c1)C(=O)c1c-2n(CCCNC(C)C)c(=O)c2cc(F)ccc12`: the GI50 in [1] is 93 nM; in experiment [2] it was 210 nM; in experiment [9], 164 nM; in experiment [3] it was 31 nM; in experiment [4], 271 nM; in experiment [6] it was 107 nM. The results for the GI50 in experiment [7] and in [8] were 190 nM and 248 nM, respectively. In addition, the “Top1-mediated DNA cleavage activity (active/not active)” value in experiment [5] was “Active”.
As to `O=C1c2ccccc2-c2c1c1ccc(Cl)cc1c(=O)n2CCCn1ccnc1`, the GI50 in experiment [9] is 110 nM; in experiment [3], 31 nM; in experiment [4] it was 74 nM. Moreover, the “Top1-mediated DNA cleavage activity (active/not active)” value in [5] was “Active”.
For the molecule `COc1cnc2c(c1)C(=O)c1c-2n(CCCN2CCCC2)c(=O)c2cc(Cl)ccc12`, the “Top1-mediated DNA cleavage activity (active/not active)” value in [5] is “Active”.
Turning to `COc1cnc2c(c1)C(=O)c1c-2n(CCCN2CCOCC2)c(=O)c2cc(F)ccc12`, the GI50 was found to be 115 nM in experiment [1]; 341 nM in experiment [2]; 320 nM in experiment [9]; 44 nM in experiment [3]; 235 nM in experiment [4]; 187 nM in experiment [6]. Besides, the GI50 was 250 nM in experiment [7] and 228 nM in experiment [8]. Also, the “Top1-mediated DNA cleavage activity (active/not active)” value in [5] was “Active”.
Take `COc1cnc2c(c1)C(=O)c1c-2n(CCCN2CCC(O)CC2)c(=O)c2cc(F)ccc12`: the GI50 in [1] turned out to be 89 nM; in [2], 174 nM; in experiment [9], 189 nM; in experiment [3] it was 31 nM; in experiment [4], 240 nM; in [6], 142 nM. Also, the GI50 was 254 nM in [7] and 295 nM in [8]. In experiment [5], the “Top1-mediated DNA cleavage activity (active/not active)” value is “inactive”.
On to `COc1cnc2c(c1)C(=O)c1c-2n(CCCNC2=NCCS2)c(=O)c2cc(F)ccc12`, for which the GI50 in experiment [1] was determined as 82 nM; in [2], 144 nM; in experiment [9], 238 nM; in experiment [3], 33 nM; in experiment [4], 344 nM; in experiment [6], 59 nM. For the same molecule, the figures for the GI50 in experiment [7] and in experiment [8] were 567 nM and 305 nM, respectively. Also, the “Top1-mediated DNA cleavage activity (active/not active)” value in experiment [5] was “Active”.
Turning to `CCNCCCn1c2c(c3ccc(F)cc3c1=O)C(=O)c1cc(OC)cnc1-2`, the GI50 was 136 nM in experiment [1]; 215 nM in experiment [2]; 151 nM in experiment [9]; 42 nM in experiment [3]; 341 nM in experiment [4]; 149 nM in [6]. Besides, the GI50 in experiment [7] worked out at 282 nM; in [8], 320 nM. In [5], the “Top1-mediated DNA cleavage activity (active/not active)” value is “Active”.
As to `CNCCCn1c2c(c3ccc(Cl)cc3c1=O)C(=O)c1cc(OC)cnc1-2`, the GI50 in [1] worked out at 550 nM; in experiment [2], 331 nM; in experiment [9], 1180 nM; in experiment [3] it was 46 nM; in experiment [4], 574 nM; in experiment [6], 220 nM. The figures for the concentration for 50% growth inhibition (GI50) in experiment [7] and in experiment [8] were 1410 nM and 730 nM, respectively. The “Top1-mediated DNA cleavage activity (active/not active)” value in [5] was “Active”.
On to `O=C1c2ccccc2-c2c1c1ccc([N+](=O)[O-])cc1c(=O)n2CCCn1ccnc1`, for which the “Top1-mediated DNA cleavage activity (active/not active)” value in experiment [5] was “Active”.
`COc1cnc2c(c1)C(=O)c1c-2n(CCCN2CCNCC2)c(=O)c2cc(Cl)ccc12`: the GI50 in experiment [1] was determined as 298 nM; in experiment [2], 242 nM; in experiment [9], 489 nM; in experiment [3], 89 nM; in experiment [4], 1430 nM; in [6], 200 nM. In addition, the concentration for 50% growth inhibition (GI50) was 1430 nM in experiment [7] and 1330 nM in experiment [8]. Besides, the “Top1-mediated DNA cleavage activity (active/not active)” value in experiment [5] was “inactive”.
`COc1cnc2c(c1)C(=O)c1c-2n(CCCNC(C)C)c(=O)c2cc(Cl)ccc12`: the GI50 in [1] is 138 nM; in experiment [2], 173 nM; in [9], 417 nM; in [3], 37 nM; in experiment [4], 303 nM; in [6] it was 70 nM. Besides, the GI50 is 1390 nM in experiment [7] and 554 nM in experiment [8]. Moreover, the “Top1-mediated DNA cleavage activity (active/not active)” value in experiment [5] is “Active”.
